Results: ChEMBL document CHEMBL1158367, “Cationic surfactants from lysine: synthesis, micellization and biological evaluation” (Eur J Med Chem, 2009)
In brackets after ≈: the same amount, converted by molar mass. Activity calls are given as the source filed them. No cut-off for these calls is given here.

Tests used:
[1] = test system: Bordetella bronchiseptica; test: Antimicrobial activity against Bordetella bronchiseptica after 24 hrs; format: functional
In short: (§1)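 MIC by agar dilution: compound incorporated in nutrient agar at 0.1–256 µg/mL, with poorly soluble surfactants predissolved in minimal DMF and a DMF-matched solvent control. Plates were seeded with nutrient broth starter culture and incubated at 37 °C. Growth was scored visually after 24 h; test medium pH 6.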

Escherichia coli [2] = test: Antimicrobial activity against Escherichia coli after 24 hrs; format: functional; in short: as §1
Klebsiella pneumoniae [3] = test: Antimicrobial activity against Klebsiella pneumoniae after 24 hrs; format: functional; in short: as §1
[4] = test system: Staphylococcus epidermidis; test: Antimicrobial activity against Staphylococcus epidermidis after 24 hrs; format: functional; in short: as §1
Bacillus subtilis = test: Antimicrobial activity against Bacillus subtilis after 24 hrs; format: functional; in short: as §1
Micrococcus luteus = test: Antimicrobial activity against Micrococcus luteus after 24 hrs; format: functional; in short: as §1
Klebsiella aerogenes [5] = test: Antimicrobial activity against Enterobacter aerogenes after 24 hrs; format: functional; in short: as §1
Serratia marcescens [6] = test: Antimicrobial activity against Serratia marcescens after 24 hrs; format: functional; in short: as §1
Pseudomonas aeruginosa [7] = test: Antimicrobial activity against Pseudomonas aeruginosa after 24 hrs; format: functional; in short: as §1
[8] = test system: Salmonella enterica subsp. enterica; test: Antimicrobial activity against Salmonella Typhimurium after 24 hrs; format: functional, Salmonella enterica subsp. enterica serovar Typhimurium; in short: as §1
Staphylococcus aureus = test: Antimicrobial activity against Staphylococcus aureus after 24 hrs; format: functional; in short: as §1
[9] = Toxicity in human erythrocytes assessed as hemolytic activity; format: cell-based, Erythrocyte
In short: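 Erythrocytes washed three times in isotonic phosphate saline with 10 mmol/L glucose, pH 7.4, then exposed to surfactant for 10 min at room temperature with shaking and centrifuged. Supernatant A540 compared with water-lysed total-haemolysis controls. HC50 read from percent haemolysis versus concentration plots.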

Mycolicibacterium phlei = test: Antimicrobial activity against Mycobacterium phlei after 24 hrs; format: functional; in short: as §1
Enterococcus hirae = test: Antimicrobial activity against Enterococcus hirae after 24 hrs; format: functional; in short: as §1
Bacillus cereus = test: Antimicrobial activity against Bacillus cereus var. mycoides after 24 hrs; format: functional
In short: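 Agar dilution MIC: compounds incorporated into nutrient agar over 0.1–256 µg/mL; poorly soluble ones first dissolved in minimal DMF, then diluted into medium, with a DMF-supplemented solvent control. Inoculated from a nutrient broth starter culture to a final ca. 5 × […] CFU/mL. Incubated 24 h at 37 °C; growth scored visually against a compound-free control.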

[10] = Toxicity against Daphnia magna after 24 hrs by immobility assay
In short: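 Daphnia magna acute test using laboratory-bred animals no older than 24 h. Medium pH 8.0, hardness 250 mg/L as CaCO3 (Ca/Mg 4/1), dark, 20 °C. Four groups of five per concentration, ten concentrations in geometric series. Immobility at 24 h plotted on log-probability paper; IC50 with 95% confidence ranges.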

[11] = Dissociation constant, pKa of the compound; format: physicochemical
In short: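 Apparent pKa calculated from pH measurements of surfactant solutions at concentrations that show antimicrobial activity.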

[12] = Critical micelle concentration by PGSE-NMR method; format: physicochemical
In short: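 Surfactant intradiffusion measured by PGSE-NMR, varying gradient strength, from alkyl-chain CH2 signal intensities, at 25 °C (50 °C for the palmitoyl analogue). CMC taken from fitting the two-site exchange model D_obs = p_mic·D_mic + (1−p_mic)·D_free to the descending part of D versus concentration.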

Candida albicans [13] = test: Antimicrobial activity against Candida albicans at […] after 24 hrs; format: functional, organism-based
Klebsiella pneumoniae [14] = test: Antimicrobial activity against Klebsiella pneumoniae at […] after 24 hrs; format: functional, organism-based
[15] = test system: Salmonella enterica subsp. enterica; test: Antimicrobial activity against Salmonella Typhimurium at […] after 24 hrs; format: functional, organism-based; conditions: Salmonella enterica subsp. enterica serovar Typhimurium
Pseudomonas aeruginosa [16] = test: Antimicrobial activity against Pseudomonas aeruginosa at […] after 24 hrs; format: functional, organism-based
[17] = test system: Bordetella bronchiseptica; test: Antimicrobial activity against Bordetella bronchiseptica at […] after 24 hrs; format: functional, organism-based
Serratia marcescens [18] = test: Antimicrobial activity against Serratia marcescens at […] after 24 hrs; format: functional, organism-based
Klebsiella aerogenes [19] = test: Antimicrobial activity against Enterobacter aerogenes at […] after 24 hrs; format: functional, organism-based
Candida albicans [20] = test: Antimicrobial activity against Candida albicans after 24 hrs; format: functional; in short: as §1
Escherichia coli [21] = test: Antimicrobial activity against Escherichia coli at […] after 24 hrs; format: functional, organism-based

| Molecule | MIC [1] | MIC (Escherichia coli [2]) | MIC (Klebsiella pneumoniae [3]) | MIC [4] | MIC (Bacillus subtilis) | MIC (Micrococcus luteus) | MIC (Klebsiella aerogenes [5]) | MIC (Serratia marcescens [6]) | MIC (Staphylococcus aureus) | IC50 [9] | MIC (Mycolicibacterium phlei) | MIC (Enterococcus hirae) | MIC (Bacillus cereus) | IC50 [10] | CMC [12] | Activity [15] | Activity (Pseudomonas aeruginosa [16]) | Activity [17] | Activity (Serratia marcescens [18]) | Activity (Klebsiella aerogenes [19]) | also measured |
| --- | --- | --- | --- | --- | --- | --- | --- | --- | --- | --- | --- | --- | --- | --- | --- | --- | --- | --- | --- | --- | --- |
| hexadecyl trimethyl ammonium bromide | 20 µM | 44 µM | 44 µM | 10 µM | 44 µM | 44 µM | – | – | – | – | – | – | – | – | – | – | – | – | – | – | – |
| CCCCCCCCCCCC(=O)N[C@@H](CCCCN)C(=O)OC | 42 µM (≈ 14.4 µg/mL) | 42 µM (≈ 14.4 µg/mL) | 85 µM (≈ 29.1 µg/mL) | 42 µM (≈ 14.4 µg/mL) | 42 µM (≈ 14.4 µg/mL) | 11 µM (≈ 3.77 µg/mL) | 157 µM (≈ 53.8 µg/mL) | 338 µM (≈ 116 µg/mL) | 85 µM (≈ 29.1 µg/mL) | 199 µM | – | – | – | – | – | – | – | – | – | – | MIC (Pseudomonas aeruginosa [7]): 169 µM (≈ 57.9 µg/mL); MIC [8]: 85 µM (≈ 29.1 µg/mL) |
| CCCCCCCCCCCCCC(=O)NCCCC[C@H](N)C(=O)OC.Cl | – | 157 µM | – | 157 µM | 157 µM | 157 µM | – | – | 157 µM | 1230 µM | 78 µM | 157 µM | 157 µM | 7.3 µM | 1.6 mM | inactive | inactive | inactive | inactive | inactive | pKa [11]: 7.8; Activity (Candida albicans [13]): inactive; Activity (Klebsiella pneumoniae [14]): inactive |
| CCCCCCCCCCCC(=O)NCCCC[C@H](N)C(=O)OC.Cl | – | 169 µM | 338 µM | 169 µM | 338 µM | 338 µM | – | – | 338 µM | 391 µM | 169 µM | 338 µM | 169 µM | 32 µM | 5.5 mM | inactive | inactive | inactive | inactive | inactive | MIC (Candida albicans [20]): 169 µM; pKa [11]: 8.2 |
| CCCCCCCCCCCCCCCC(=O)NCCCC[C@H](N)C(=O)OC.Cl | – | – | – | 148 µM | 148 µM | 74 µM | – | – | 148 µM | 1450 µM | 148 µM | 74 µM | 148 µM | – | 0.6 mM | inactive | inactive | inactive | inactive | inactive | Activity (Candida albicans [13]): inactive; Activity (Klebsiella pneumoniae [14]): inactive; Activity (Escherichia coli [21]): inactive |
| CCCCCCCCCCCC(=O)N[C@@H](CCCNC(=N)N)C(=O)OC | 157 µM (≈ 58.2 µg/mL) | 157 µM (≈ 58.2 µg/mL) | 79 µM (≈ 29.3 µg/mL) | 20 µM (≈ 7.41 µg/mL) | 157 µM (≈ 58.2 µg/mL) | 39 µM (≈ 14.5 µg/mL) | 157 µM (≈ 58.2 µg/mL) | 315 µM (≈ 117 µg/mL) | 39 µM (≈ 14.5 µg/mL) | 150 µM | 39 µM (≈ 14.5 µg/mL) | 39 µM (≈ 14.5 µg/mL) | 39 µM (≈ 14.5 µg/mL) | 36 µM | – | – | – | – | – | – | MIC (Pseudomonas aeruginosa [7]): 157 µM (≈ 58.2 µg/mL); MIC [8]: 157 µM (≈ 58.2 µg/mL); MIC (Candida albicans [20]): 157 µM (≈ 58.2 µg/mL) |
